In ChEMBL document CHEMBL1124957, “6-Benzoxazinylpyridazin-3-ones: potent, long-acting positive inotrope and peripheral vasodilator agents” (J Med Chem, 1990):

Tests used:
[1] = test system: Canis familiaris; experiment: Myocardial contractile force (CF) in dog after intravenous dose of 0.075 mg/kg; type: functional, Canis lupus familiaris, Myocardium
Procedure, shortened: (§1)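 Dopamine standard (10–15 μg/kg/min, 3 min) checked inotropic responsiveness. Compounds dissolved in DMF, diluted to 10% final in saline; stepwise 3–4 increasing doses, each infused over 5 min after prior peak. CF, MAP, HR expressed as % change from predrug control vs cumulative dose.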

[2] = test system: Canis familiaris; experiment: Mean arterial blood pressure (MAP) in dog after intravenous dose of 0.075 mg/kg; type: functional, Canis lupus familiaris; procedure, shortened: as §1
[3] = biological target: phosphodiesterase fraction III (Canis familiaris); experiment: Inhibition of cardiac phosphodiesterase-3 isolated from canine heart.
[4] = test system: Canis familiaris; experiment: Heart rate (HR) in dog after intravenous dose of 0.075 mg/kg; type: functional, Canis lupus familiaris; procedure, shortened: as §1
[5] = test system: Canis familiaris; experiment: Effective dose required to increase the myocardial contractile force (CF) 50% above base line when administered intravenously.; type: functional; conditions: Canis lupus familiaris, Myocardium, iv; procedure, shortened: as §1
[6] = organism: Canis familiaris; experiment: Inotropic and enzyme inhibition effect on heart rate (HR); type: functional, Canis lupus familiaris
[7] = test system: Canis familiaris; experiment: Myocardial contractile force (CF) in dog after intravenous dose of 0.470 mg/kg; type: functional, Canis lupus familiaris, Myocardium; conditions: dose 0.47 mg/kg
Procedure, shortened: as §1, with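 “Anesthetized adult mongrel dogs (sodium pentobarbital 45 mg/kg ip), artificially respired; MAP from cannulated femoral artery, infusion into femoral vein. Dopamine” for “Dopamine”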

[8] = test system: Canis familiaris; experiment: Mean arterial blood pressure (MAP) in dog after intravenous dose of 0.470 mg/kg; type: functional, Canis lupus familiaris; design: unit: % change from predrug control; conditions: dose 0.47 mg/kg
Procedure, shortened: as §1, with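 “Anesthetized adult mongrel dogs (sodium pentobarbital 45 mg/kg ip), artificially respired; MAP from cannulated femoral artery, infusion into femoral vein. Dopamine” for “Dopamine”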

[9] = test system: Canis familiaris; experiment: Heart rate (HR) in dog after intravenous dose of 0.470 mg/kg; type: functional, Canis lupus familiaris; conditions: dose 0.47 mg/kg
Procedure, shortened: as §1, with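 “Anesthetized adult mongrel dogs (sodium pentobarbital 45 mg/kg ip), artificially respired; MAP from cannulated femoral artery, infusion into femoral vein. Dopamine” for “Dopamine”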

[10] = test system: Canis familiaris; experiment: Heart rate in dog following 1.875 mg/kg i.v. administration.; type: functional, Canis lupus familiaris; conditions: route intravenous
Procedure, shortened: as §1, with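 “Anesthetized adult mongrel dogs (sodium pentobarbital 45 mg/kg ip), artificially respired; MAP from cannulated femoral artery, infusion into femoral vein. Dopamine” for “Dopamine”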

[11] = test system: Canis familiaris; experiment: Myocardial contractile force (CF) in dog after intravenous dose of 1.875 mg/kg; type: functional, Canis lupus familiaris, Myocardium
Procedure, shortened: as §1, with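 “Anesthetized adult mongrel dogs (sodium pentobarbital 45 mg/kg ip), artificially respired; MAP from cannulated femoral artery, infusion into femoral vein. Dopamine” for “Dopamine”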

[12] = test system: Canis familiaris; experiment: Mean arterial blood pressure in dog following 1.875 mg/kg i.v. administration.; type: functional, Canis lupus familiaris; conditions: route intravenous
Procedure, shortened: as §1, with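 “Anesthetized adult mongrel dogs (sodium pentobarbital 45 mg/kg ip), artificially respired; MAP from cannulated femoral artery, infusion into femoral vein. Dopamine” for “Dopamine”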

[13] = Index of contractility was determined as the ratio of % of dP/dtmax in conscious dog after (po) administration of a dose of 0.01 mg/kg; type: functional
Procedure, shortened: (§2)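 Conscious dogs, instrumented earlier with an LV Konigsberg pressure transducer through a left thoracotomy, with ≥1 week recovery and trained to lie quietly. LV dP/dtmax derived as the contractility index; baseline MAP, HR, dP/dtmax taken first. Compound suspended in 0.1% methylcellulose (10 mL) and given by gavage through a gastric tube. Response recorded as % change, also at 8 h.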

[14] = test system: Canis familiaris; experiment: Percent change in activity 8 hr after peroral administration in conscious dog at 0.10 mg/kg; type: functional, Canis lupus familiaris; conditions: dose 0.1 mg/kg; route oral; procedure, shortened: as §2
[15] = test system: Canis familiaris; experiment: Percent change in activity 8 hr after peroral administration in conscious dog at 0.30 mg/kg; type: functional, Canis lupus familiaris; conditions: dose 0.3 mg/kg; route oral; procedure, shortened: as §2
[16] = Index of contractility was determined as the ratio of % of dP/dtmax in conscious dog after (po) administration of 0.30 mg/kg; type: functional; conditions: dose 0.3 mg/kg; procedure, shortened: as §2
[17] = Index of contractility was determined as the ratio of % of dP/dtmax in conscious dog after (po) administration of 0.10 mg/kg; type: functional; conditions: dose 0.1 mg/kg; procedure, shortened: as §2
[18] = test system: Canis familiaris; experiment: Intravenous dose required to increase contractile force (inotropic effect) by 50%; type: functional; conditions: Canis lupus familiaris
Procedure, shortened: as §1, with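 “Anesthetized adult mongrel dogs (sodium pentobarbital 45 mg/kg ip), artificially respired; MAP from cannulated femoral artery, infusion into femoral vein. Dopamine” for “Dopamine”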

SMILES	IC50 [3] [µM]	ED50 [5] [mg/kg]	Activity [8]	Activity [9]	Activity [10]	Activity [11]	Activity [12]	further results
Cc1cc(C2=NNC(=O)CC2C)c2c(c1)N(C)C(=O)CO2 (centres undefined)	7.5	0.75	–	–	19	98	-17	–
CC(=O)N1CCOc2ccc(C3=NNC(=O)CC3C)cc21 (centres undefined)	30	0.056	-31	35	–	–	–	Activity [7]: 135
CN1C(=O)COc2ccc(C3=NNC(=O)CC3)cc21	18	0.279	-4	13	–	–	–	–
CC1(C)Oc2ccc(C3=NNC(=O)CC3)cc2NC1=O	23	0.65	–	–	14	113	-6	–
Cc1cc2c(c(C3=NNC(=O)CC3C)c1)OCC(=O)N2 (centres undefined)	28	1.8	–	–	8	51	-15	–
CC1CC(=O)NN=C1c1ccc2c(c1)OCC(=O)N2 (centres undefined) [BEMORADAN]	0.3	0.0054	–	–	–	–	–	Activity [1]: 127; Ratio [13]: 43%; Activity [2]: -21; Change [14]: 31%; Change [15]: 65%; Ratio [16]: 130%; Activity [4]: 25; Ratio [17]: 85%
CN1C(=O)C(C)(C)Oc2ccc(C3=NNC(=O)CC3)cc21	36	–	–	–	8	125	-12	ED50 [18]: 0.8 mg/kg
CC1CC(=O)NN=C1c1ccc2c(c1)N(S(C)(=O)=O)CCO2 (centres undefined)	4	0.148	-1	17	–	–	–	Activity [7]: 99

Second part, led by results:

IC50 [3] [µM]	SMILES	ED50 [5] [mg/kg]	Activity [8]	Activity [9]	Activity [10]	Activity [11]	Activity [12]	further results
4	CC1CC(=O)NN=C1c1ccc2c(c1)OC(C)(C)C(=O)N2 (centres undefined)	0.0162	–	–	–	–	–	Activity [1]: 82; Activity [2]: -28; Activity [4]: 16
26	Cc1cc(C2=NNC(=O)CC2)c2c(c1)N(C)C(=O)CO2	0.258	1	–	–	–	–	Activity [6]: 9; Activity [7]: 73
2	CC1CC(=O)NN=C1c1ccc2c(c1)NC(=O)CO2 (centres undefined)	0.077	-14	26	–	–	–	–
6	CC1CC(=O)NN=C1c1ccc2c(c1)N(C)C(=O)C(C)O2 (centres undefined)	0.068	-15	36	–	–	–	–
8	CC1CC(=O)NN=C1c1ccc2c(c1)N(C1CCCC1)C(=O)C(C)O2 (centres undefined)	> 1.88	–	–	7	36	-5	–
20	Cc1cc2c(cc1C1=NNC(=O)CC1C)NC(=O)CO2 (centres undefined)	0.137	-4	20	–	–	–	–
100	CN1N=C(c2ccc3c(c2)N(S(C)(=O)=O)CCO3)CCC1=O	> 1.88	–	–	12	26	0	–
14	CC1Oc2ccc(C3=NNC(=O)CC3)cc2NC1=O (centres undefined)	0.49	–	–	24	–	–	–
